# Test results reported in ChEMBL document CHEMBL4041530, “Development of spiroguanidine-derived α7 neuronal nicotinic receptor partial agonists” (Bioorg Med Chem Lett, 2017).
# Experiments:
# [1] = species on record: Homo sapiens; assay: Selectivity ratio of IC50 for 5-HT3A receptor (unknown origin) to EC50 for alpha7 nAChR (unknown origin) expressed in HEK293 cells; assay type: cell-based
# Method in brief: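 Selectivity ratio calculated as 5-HT3A IC50 (FLIPR Ca2+ antagonist assay) divided by α7 EC50 (FLIPR Ca2+ agonist assay).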
# [2] = target: T1, 5-hydroxytryptamine receptor 3A (Homo sapiens, UniProt P46098); assay: Antagonist activity at 5-HT3A receptor (unknown origin) assessed as decrease in calcium influx by Fluo-4-AM dye based FLIPR assay
# T1 sequence (P46098 whole entry): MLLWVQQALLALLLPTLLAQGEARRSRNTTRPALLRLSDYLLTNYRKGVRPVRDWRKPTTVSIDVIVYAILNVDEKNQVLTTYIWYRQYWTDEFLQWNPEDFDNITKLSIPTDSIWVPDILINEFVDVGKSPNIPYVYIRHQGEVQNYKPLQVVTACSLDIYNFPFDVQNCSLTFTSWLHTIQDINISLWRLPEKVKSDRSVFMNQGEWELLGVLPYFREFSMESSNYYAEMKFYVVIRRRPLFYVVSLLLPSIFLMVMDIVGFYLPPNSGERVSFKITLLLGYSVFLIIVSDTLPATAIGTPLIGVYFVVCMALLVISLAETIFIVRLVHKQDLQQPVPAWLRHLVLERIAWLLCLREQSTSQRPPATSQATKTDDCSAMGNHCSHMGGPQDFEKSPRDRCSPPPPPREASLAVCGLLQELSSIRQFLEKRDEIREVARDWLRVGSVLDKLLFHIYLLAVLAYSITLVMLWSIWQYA
# Method in brief: (§1)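 Ca2+-based fluorescence imaging plate reader screen, run as two assays: α7 nAChR agonism and 5-HT3A receptor antagonism. Number of determinations recorded per value.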
# [3] = target: Neuronal acetylcholine receptor subunit alpha-7 (Homo sapiens, UniProt P36544); assay: Agonist activity at alpha7 nAChR (unknown origin) expressed in HEK293 cells assessed as increase in calcium influx by Fluo-4-AM dye based FLIPR assay; assay type: cell-based; method in brief: as §1
# Neuronal acetylcholine receptor subunit alpha-7 (Homo sapiens, UniProt P36544), sequence (P36544 whole entry): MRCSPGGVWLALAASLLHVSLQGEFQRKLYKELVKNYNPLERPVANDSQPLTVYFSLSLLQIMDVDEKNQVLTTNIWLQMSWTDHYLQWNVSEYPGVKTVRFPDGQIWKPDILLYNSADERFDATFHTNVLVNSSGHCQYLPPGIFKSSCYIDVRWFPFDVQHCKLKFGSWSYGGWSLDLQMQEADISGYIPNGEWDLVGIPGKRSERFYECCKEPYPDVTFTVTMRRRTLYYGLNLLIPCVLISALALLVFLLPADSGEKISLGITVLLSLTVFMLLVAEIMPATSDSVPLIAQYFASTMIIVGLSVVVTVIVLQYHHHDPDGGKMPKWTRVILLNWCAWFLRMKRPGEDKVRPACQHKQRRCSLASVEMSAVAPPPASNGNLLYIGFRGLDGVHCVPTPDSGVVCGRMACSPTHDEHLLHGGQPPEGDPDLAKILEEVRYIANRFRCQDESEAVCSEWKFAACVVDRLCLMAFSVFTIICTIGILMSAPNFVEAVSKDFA
# [4] = target: Neuronal acetylcholine receptor subunit alpha-7 (Rattus norvegicus) (UniProt Q05941); assay: Agonist activity at rat alpha7 nAChR expressed in HEK293 cells co-expressing human RIC-3 assessed as maximum peak current at 10 uM at holding potential of -90 mV by whole-cell voltage clamp electrophysiology method relative to acetylcholine; assay type: cell-based
# Neuronal acetylcholine receptor subunit alpha-7 (Rattus norvegicus), sequence (Q05941 whole entry): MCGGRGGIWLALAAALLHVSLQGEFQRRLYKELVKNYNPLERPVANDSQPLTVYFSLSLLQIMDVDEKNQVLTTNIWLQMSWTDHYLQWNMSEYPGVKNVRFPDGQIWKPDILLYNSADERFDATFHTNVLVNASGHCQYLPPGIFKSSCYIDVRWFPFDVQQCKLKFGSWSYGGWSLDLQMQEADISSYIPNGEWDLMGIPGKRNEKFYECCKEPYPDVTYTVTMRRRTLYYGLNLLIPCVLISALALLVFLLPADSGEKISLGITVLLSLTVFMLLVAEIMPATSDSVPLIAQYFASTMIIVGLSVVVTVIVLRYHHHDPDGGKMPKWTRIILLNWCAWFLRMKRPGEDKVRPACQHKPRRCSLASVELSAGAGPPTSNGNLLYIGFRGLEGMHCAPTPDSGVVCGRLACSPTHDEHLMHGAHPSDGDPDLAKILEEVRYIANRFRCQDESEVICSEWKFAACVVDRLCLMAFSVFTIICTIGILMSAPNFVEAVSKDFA
# Method in brief: (§2)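 Concentration-response patch-clamp electrophysiology in HEK-293 cells expressing rat α7 nAChR. EC50 is taken from response area. Efficacy is given as Ymax from both area and peak response.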
# [5] = target: Neuronal acetylcholine receptor subunit alpha-7 (Rattus norvegicus, UniProt Q05941); assay: Agonist activity at rat alpha7 nAChR expressed in HEK293 cells co-expressing human RIC-3 assessed as area under current curve at holding potential of -90 mV by whole-cell voltage clamp electrophysiology method; assay type: cell-based; method in brief: as §2
# Neuronal acetylcholine receptor subunit alpha-7 (Rattus norvegicus, UniProt Q05941), sequence (Q05941 whole entry): as above
# [6] = target: Neuronal acetylcholine receptor subunit alpha-7 (Rattus norvegicus) (UniProt Q05941); assay: Agonist activity at rat alpha7 nAChR expressed in HEK293 cells co-expressing human RIC-3 assessed as area under current curve at 10 uM at holding potential of -90 mV by whole-cell voltage clamp electrophysiology method relative to acetylcholine; assay type: cell-based; method in brief: as §2
# [7] = test system: Rattus norvegicus; assay: In vivo agonist activity at alpha7 nAChR in Wistar rat assessed as induction of c-fos gene expression in medial prefrontal cortex at 10 mg/kg, sc after 2 hrs by qPCR method relative to control; assay type: functional
# Method in brief: (§3)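 Rats dosed sc at 0.3–10 mg/kg, or with vehicle at 2 mL/kg sc. Medial prefrontal cortex was assayed for c-fos and Arc expression, normalized to vehicle, with β2-microglobulin as the endogenous control. Data are mean ± SEM, N = 8. Dunnett's multiple comparison test against vehicle gave adjusted p values.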
# [8] = test system: Rattus norvegicus; assay: Effect on beta2-microglobulin gene expression in Wistar rat medial prefrontal cortex at 10 mg/kg, sc after 2 hrs by qPCR method; assay type: ADME, organism-based; settings: in vivo; method in brief: as §3
# [9] = test system: Rattus norvegicus; assay: In vivo agonist activity at alpha7 nAChR in Wistar rat assessed as induction of Arc gene expression in medial prefrontal cortex at 10 mg/kg, sc after 2 hrs by qPCR method relative to control; assay type: functional; method in brief: as §3
Compound,Ratio IC50/EC50 [1],IC50 [2] [nM],EC50 [3] [nM],Emax [4] [%],EC50 [5] [nM],Emax [6] [%],fold change (FC) [7],Activity [8],fold change (FC) [9]
Clc1ccc(NC2=NCC3(CN4CCC3CC4)N2)nc1 (racemic),0.72,860,1200,,,,,,
CN1C(Nc2nc3ccc(Cl)nc3s2)=NCC12CN1CCC2CC1 (racemic),24,13000,550,,,,,,
COc1ccc2sc(NC3=NCC4(CN5CCC4CC5)N3)nc2c1 (racemic),0.068,51,750,,,,,,
Cc1ccc2nc(NC3=NCC4(CN5CCC4CC5)N3)oc2c1 (racemic),210 to 250,7400,35,16,500,58,,,
COc1ccc2nc(NC3=NCC4(CN5CCC4CC5)N3)sc2c1 (racemic),36,32000,880,,,,,,
Clc1cnc(NC2=NCC3(CN4CCC3CC4)N2)cn1 (racemic),5.7,5600,990,,,,,,
c1ccc2c(NC3=NCC4(CN5CCC4CC5)N3)ncnc2c1 (racemic),27,14500,530,,,,,,
c1ccc2oc(NC3=NCC4(CN5CCC4CC5)N3)nc2c1 (racemic),0.49,26,53,,,,,,
Clc1ccc2nc(NC3=NCC4(CN5CCC4CC5)N3)sc2c1 (racemic),120,18000,150,5,1200,33,,,
O=C(Oc1ccc(Br)cc1)N1CCN2CCC1CC2 [SSR180711],,,,,,,2.4,Non-Toxic,3.9
